ChEMBL document CHEMBL1148450, “Novel amino acid derived natural products from the ascidian Atriolum robustum: identification and pharmacological characterization of a unique adenosine derivative” (J Med Chem, 2004)

Columns and labels:
Adenosine receptor A1 [1] = molecular target: T1, Adenosine receptor A1 (Rattus norvegicus, UniProt P25099); assay: Displacement of [3H]DPCPX from adenosine A1 receptor of rat cortical membranes without GTP; assay type: cell membranes, Membrane
T1 sequence (P25099 whole entry): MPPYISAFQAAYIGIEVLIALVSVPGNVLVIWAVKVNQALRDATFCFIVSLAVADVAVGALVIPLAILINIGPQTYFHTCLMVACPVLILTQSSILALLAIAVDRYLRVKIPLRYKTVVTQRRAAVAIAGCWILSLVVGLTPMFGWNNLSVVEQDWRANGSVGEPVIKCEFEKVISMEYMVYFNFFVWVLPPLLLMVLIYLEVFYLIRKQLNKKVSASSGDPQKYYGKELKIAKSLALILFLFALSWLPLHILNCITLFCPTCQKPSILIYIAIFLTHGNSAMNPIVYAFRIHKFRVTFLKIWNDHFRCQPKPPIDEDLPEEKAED
Method in brief: (§1)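 Cortical A1 assay as for [3H]CCPA (50 mM Tris-HCl pH 7.4, 23 °C, 90 min, ~70 µg/mL protein) but with [3H]DPCPX as radioligand and 10 µM unlabeled DPCPX for nonspecific binding. Curves were run without and with 100 µM GTP and fitted by nonlinear regression to apparent IC50s. GTP shift = IC50(+GTP)/IC50(−GTP). Two experiments, each in duplicate.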

Adenosine receptor A1 [2] = molecular target: T1, Adenosine receptor A1; assay: Displacement of [3H]DPCPX from adenosine A1 receptor of rat cortical membranes with GTP; assay type: cell membranes, Membrane; method in brief: as §1
[3] = molecular target: T2, Adenosine receptor A1 (Rattus norvegicus) (UniProt P25099); assay: Binding affinity against adenosine A1 receptor in the presence of GTP relative to the absence of GTP
T2 sequence (whole entry): T1 sequence (P25099 whole entry)

Adenosine receptor A2a [4] = molecular target: T3, Adenosine receptor A2a (Rattus norvegicus, UniProt P30543); assay: Displacement of [3H]-MSX-2 from Adenosine A2A receptor of rat striatal membranes; assay type: cell membranes, Membrane
T3 sequence (P30543 whole entry): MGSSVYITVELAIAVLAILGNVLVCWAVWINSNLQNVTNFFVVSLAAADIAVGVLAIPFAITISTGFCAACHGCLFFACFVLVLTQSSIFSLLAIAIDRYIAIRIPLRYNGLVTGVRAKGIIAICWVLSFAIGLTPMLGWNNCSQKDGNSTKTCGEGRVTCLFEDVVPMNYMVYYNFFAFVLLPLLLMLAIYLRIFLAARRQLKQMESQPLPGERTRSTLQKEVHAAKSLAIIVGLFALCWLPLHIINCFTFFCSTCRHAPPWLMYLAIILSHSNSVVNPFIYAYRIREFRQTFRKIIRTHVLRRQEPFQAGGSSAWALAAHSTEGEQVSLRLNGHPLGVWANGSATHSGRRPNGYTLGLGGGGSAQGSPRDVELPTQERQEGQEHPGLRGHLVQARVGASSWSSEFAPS
Method in brief: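 Rat striatal membranes (protein ca. 70 µg/mL) were incubated with 1 nM [3H]MSX-2 in 50 mM Tris-HCl, pH 7.4, for 30 min at 23 °C. […] Filtration was on PEI-presoaked GF/B filters with scintillation counting. Seven to nine concentrations (DMSO stock) spanned 3 log units; three experiments, each in duplicate.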

Adenosine receptor A2a [5] = molecular target: T3, Adenosine receptor A2a; assay: Displacement of [3H]NECA from Adenosine A2A receptor of rat striatal membranes; assay type: cell membranes, Membrane
Adenosine receptor A1 [6] = molecular target: T1, Adenosine receptor A1; assay: Displacement of [3H]CCPA from adenosine A1 receptor of rat cortical membranes; assay type: cell membranes, Membrane
Method in brief: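 Rat brain cortical membranes at about 70 µg/mL protein, with 0.5 nM [3H]CCPA in 50 mM Tris-HCl pH 7.4, 23 °C for 90 min. Nonspecific binding was set with 10 µM 2-chloroadenosine. Bound ligand was collected by GF/B filtration and counted by scintillation. The test compound came from DMSO at 7–9 concentrations spanning 3 orders of magnitude. Three experiments were run, each in duplicate.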

Adenosine receptor A1 [7] = molecular target: T1, Adenosine receptor A1; assay: Displacement of [3H]DPCPX from adenosine A1 receptor of rat cortical membranes; assay type: cell membranes, Membrane
Method in brief: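 Run as the rat cortical membrane A1 assay (50 mM Tris-HCl pH 7.4, 23 °C, 90 min) but with [3H]DPCPX as radioligand. Nonspecific binding was set with 10 µM unlabeled DPCPX. Binding was measured without and with 100 µM GTP, and IC50 came from nonlinear regression. GTP shift is the IC50 with GTP divided by the IC50 without GTP. Two experiments were run, each in duplicate.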

Adenosine receptor A1 [8] = molecular target: T1, Adenosine receptor A1; assay: Displacement of [3H]R-PIA from adenosine A1 receptor of rat cortical membranes; assay type: cell membranes, Membrane
Adenosine receptor A3 [9] = molecular target: T4, Adenosine receptor A3 (Homo sapiens, UniProt P0DMS8); assay: Displacement of [3H]PSB-11 from human adenosine A3 receptor expressed in CHO cells; assay type: cell-based
T4 sequence (P0DMS8 whole entry): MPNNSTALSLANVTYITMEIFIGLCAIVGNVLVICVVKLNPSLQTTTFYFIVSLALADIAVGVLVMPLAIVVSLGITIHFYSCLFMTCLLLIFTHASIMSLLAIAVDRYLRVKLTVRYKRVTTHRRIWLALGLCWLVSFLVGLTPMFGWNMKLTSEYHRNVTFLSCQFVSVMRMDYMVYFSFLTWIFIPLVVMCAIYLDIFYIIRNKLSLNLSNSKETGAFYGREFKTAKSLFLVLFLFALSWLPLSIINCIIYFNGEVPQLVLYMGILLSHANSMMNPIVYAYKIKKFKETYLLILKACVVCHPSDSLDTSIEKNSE
Method in brief: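 Membranes came from CHO cells stably expressing human A3AR. They were incubated with 0.5 nM [3H]PSB-11 in 50 mM Tris-HCl, pH 7.4, for 45 min, and 100 µM R-PIA defined nonspecific binding. Bound radioactivity was collected on GF/B filters and scintillation-counted. Seven to nine test concentrations were used; run twice, each in duplicate.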

Adenosine receptor A3 [10] = molecular target: T4, Adenosine receptor A3; assay: Inhibition of forskolin-stimulated cAMP accumulation in chinese hamster ovary cell membranes expressing human adenosine A3 receptor; assay type: functional, cell-based
[11] = molecular target: T5, Adenosine receptor A3 (Homo sapiens) (UniProt P0DMS8); assay: Percent efficacy for inhibition of human adenosine A3 receptor activity relative to NECA; assay type: functional
T5 sequence (whole entry): T4 sequence (P0DMS8 whole entry)

Adenosine receptor A2b [12] = molecular target: T6, Adenosine receptor A2b (Homo sapiens, UniProt P29275); assay: Binding affinity towards human adenosine A2B receptor in VA13 fibroblasts as […] at 10 uM; Less than 10% inhibition; assay type: functional
T6 sequence (P29275 whole entry): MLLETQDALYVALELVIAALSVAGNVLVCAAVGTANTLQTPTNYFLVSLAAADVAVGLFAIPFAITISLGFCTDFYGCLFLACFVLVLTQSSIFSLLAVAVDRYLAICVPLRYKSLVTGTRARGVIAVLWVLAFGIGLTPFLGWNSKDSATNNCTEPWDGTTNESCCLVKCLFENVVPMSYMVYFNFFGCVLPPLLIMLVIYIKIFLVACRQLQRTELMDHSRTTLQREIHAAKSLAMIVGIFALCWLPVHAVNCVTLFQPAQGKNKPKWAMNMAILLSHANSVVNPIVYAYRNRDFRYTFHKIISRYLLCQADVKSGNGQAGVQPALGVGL

Adenosine receptor A2b [13] = molecular target: T6, Adenosine receptor A2b; assay: Displacement of [3H]PSB-298 from human adenosine A2B receptor expressed in HEK293 cells at 10 uM; Less than 10% inhibition; assay type: cell-based
Adenosine receptor A1 [14] = molecular target: T1, Adenosine receptor A1; assay: Displacement of [3H]CCPA from Adenosine A1 receptor of rat cortical membranes; assay type: cell membranes, Membrane
Method in brief: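 A1 binding used rat cortical membranes (ca. 70 µg/mL protein) with 0.5 nM [3H]CCPA in 50 mM Tris-HCl, pH 7.4, for 90 min at 23 °C. 10 µM 2-chloroadenosine defined nonspecific binding. Separation was by GF/B filtration and scintillation counting. Inhibition curves had seven to nine concentrations across 3 orders of magnitude; three separate experiments, each in duplicate.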

Adenosine receptor A1 [15] = molecular target: T1, Adenosine receptor A1; assay: Displacement of [3H]DPCPX from rat Adenosine A1 receptor of cortical membranes; assay type: cell membranes, Membrane; method in brief: as §1
Adenosine receptor A2b [16] = molecular target: T6, Adenosine receptor A2b; assay: Displacement of [3H]PSB-298 from human adenosine A2B receptor expressed in HEK293 cells at 10 uM; assay type: cell-based

Row | Structure (SMILES) | IC50 (Adenosine receptor A1 [1]) | IC50 (Adenosine receptor A1 [2]) | Ratio [3] | Ki (Adenosine receptor A2a [4]) | Ki (Adenosine receptor A2a [5]) | Ki (Adenosine receptor A1 [6]) | Ki (Adenosine receptor A1 [7]) | Ki (Adenosine receptor A1 [8]) | Ki (Adenosine receptor A3 [9]) | IC50 (Adenosine receptor A3 [10]) | Efficacy [11] | Ki (Adenosine receptor A2b [12]) | Ki (Adenosine receptor A2b [13]) | Ki (Adenosine receptor A1 [14]) | Ki (Adenosine receptor A1 [15]) | Ki (Adenosine receptor A2b [16])
1 | Cn1cnc2c(N)ncnc21 | 12.5 µM | 14.7 µM | 1.2 | – | – | – | – | – | – | – | – | – | – | – | – | –
2 | CSC[C@H]1O[C@@H](n2cnc3c(N)ncnc32)[C@H](O)[C@@H]1O [METHYLTHIOADENOSINE] | 0.68 µM | 15.1 µM | 22.2 | 1.13 µM | 1.18 µM | 0.15 µM | 0.21 µM | 0.24 µM | 0.68 µM | 71 µM | 46% | 8.2 µM | 13.9 µM | – | – | –
3 | CO/C(=C\c1ccc(O)cc1)C(=O)O[C@@H]1[C@H](OC(=O)/C=C/c2c[nH]cn2)[C@@H](CSC)O[C@H]1n1cnc2c(N)ncnc21 | 23 µM | 143 µM | 6.2 | 17.1 µM | – | – | – | – | 6.94 µM | 6.7 µM | 56% | – | – | 3.26 µM | 9.45 µM | > 10 µM
4 | CC(=O)O[C@]1(C(C)=O)CC[C@H]2[C@@H]3C=C(Cl)C4=CC(=O)[C@@H]5C[C@@H]5[C@]4(C)[C@H]3CC[C@@]21C [CYPROTERONE ACETATE] | 0.005 µM | 0.125 µM | 22.8 | – | – | – | – | – | – | – | – | – | – | – | – | –
